In ChEMBL document CHEMBL4368909, “Identification of Dihydrofuro[3,4- d]pyrimidine Derivatives as Novel HIV-1 Non-Nucleoside Reverse Transcriptase Inhibitors with Promising Antiviral Activities and Desirable Physicochemical Properties” (J Med Chem, 2019):
pEC50, pIC50: −log10 of the molar value. In brackets after ≈: the same amount, converted by molar mass.

How the values were obtained:
[1] = Half life in Wistar rat at 20 mg/kg, po by LC-MS/MS analysis; type: ADME, organism-based; settings: in vivo
How it was run: (§1)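 Male/unspecified Wistar rats given one dose, 2 mg/kg intravenously or 20 mg/kg orally; plasma concentration–time profiles followed; PK parameters reported as mean ± SD, n = 5.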

[2] = Protein binding in human plasma assessed as recovery rate at 2 uM after 5 hrs by LC/MS analysis; type: ADME, cell-free
[3] = Tmax in Wistar rat at 2 mg/kg, iv by LC-MS/MS analysis; type: ADME, organism-based; settings: in vivo; how it was run: as §1
[4] = molecular target: Cytochrome P450 2C9 (Homo sapiens, UniProt P11712); experiment: Inhibition of CYP2C9 in human liver microsomes using diclofenac as substrate after 10 mins in presence of NADPH; type: ADME
[5] = molecular target: Cytochrome P450 2D6 (Homo sapiens, UniProt P10635); experiment: Inhibition of CYP2D6 in human liver microsomes using dextromethorphan as substrate after 10 mins in presence of NADPH; type: ADME
[6] = Protein binding in human plasma at 2 uM after 5 hrs by LC/MS analysis; type: ADME, cell-free; settings: read-out: PPB (converted)
[7] = system: Human immunodeficiency virus 1; experiment: Resistance factor, ratio of EC50 for HIV1 harboring reverse transcriptase L100I mutant to EC50 for wild type HIV1; type: functional
How it was run: (§2)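 The resistance factor is the EC50 against the mutant strain divided by the EC50 against wild-type HIV-1. Both were measured in MT-4 cells by MTT read-out of protection from virus-induced cytopathicity.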

[8] = system: Human immunodeficiency virus 1; experiment: Resistance factor, ratio of EC50 for HIV1 harboring reverse transcriptase K103N mutant to EC50 for wild type HIV1; type: functional; how it was run: as §2
[9] = Aqueous solubility of the compound at pH at 7.4 by HPLC analysis; type: physicochemical; settings: buffer, pH 7.4
How it was run: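 Aqueous solubility read by HPLC in buffer at pH 2.0, 7.0 or 7.4.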

[10] = system: Human immunodeficiency virus 1; experiment: Resistance factor, ratio of EC50 for HIV1 harboring reverse transcriptase Y181C mutant to EC50 for wild type HIV1; type: functional; how it was run: as §2
[11] = AUC (0 to infinity) in Wistar rat at 20 mg/kg, po by LC-MS/MS analysis; type: ADME, organism-based; parameters: dose 20 mg/kg, route oral, time infinity; settings: in vivo; how it was run: as §1
[12] = system: Human immunodeficiency virus 1; experiment: Antiviral activity against HIV1 harboring reverse transcriptase Y188L mutant infected in human MT4 cells assessed as reduction in virus-induced cytopathic effect after 5 days by MTT assay; type: functional, organism-based; settings: Human immunodeficiency virus 1, MT4, 120 h
[13] = system: Human immunodeficiency virus 1; experiment: Antiviral activity against HIV1 harboring reverse transcriptase Y181C mutant infected in human MT4 cells assessed as reduction in virus-induced cytopathic effect after 5 days by MTT assay; type: functional, organism-based; settings: Human immunodeficiency virus 1, MT4, 120 h
[14] = AUCt in Wistar rat at 2 mg/kg, iv by LC-MS/MS analysis; type: ADME, organism-based; settings: in vivo; how it was run: as §1
[15] = Aqueous solubility of the compound in FASSIF by HPLC analysis; type: physicochemical; settings: simulated gi fluid
How it was run: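 Solubility read by HPLC in fasted state simulated intestinal fluid (FaSSIF).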

[16] = system: Human immunodeficiency virus 1; experiment: Antiviral activity against HIV1 harboring reverse transcriptase K103N mutant infected in human MT4 cells assessed as reduction in virus-induced cytopathic effect after 5 days by MTT assay; type: functional, organism-based; settings: Human immunodeficiency virus 1, MT4, 120 h
[17] = system: Human immunodeficiency virus 2; experiment: Antiviral activity against HIV2 ROD infected in human MT4 cells assessed as reduction in virus-induced cytopathic effect after 5 days by MTT assay; settings: Human immunodeficiency virus 2, ISOLATE ROD, MT4, 120 h
[18] = Clearance in Wistar rat at 2 mg/kg, iv by LC-MS/MS analysis; type: ADME, organism-based; settings: in vivo; how it was run: as §1
[19] = Protein binding in rat plasma at 2 uM after 5 hrs by LC/MS analysis; type: ADME, cell-free; settings: read-out: PPB (converted)

Sequence of Cytochrome P450 2D6 (P10635 whole entry): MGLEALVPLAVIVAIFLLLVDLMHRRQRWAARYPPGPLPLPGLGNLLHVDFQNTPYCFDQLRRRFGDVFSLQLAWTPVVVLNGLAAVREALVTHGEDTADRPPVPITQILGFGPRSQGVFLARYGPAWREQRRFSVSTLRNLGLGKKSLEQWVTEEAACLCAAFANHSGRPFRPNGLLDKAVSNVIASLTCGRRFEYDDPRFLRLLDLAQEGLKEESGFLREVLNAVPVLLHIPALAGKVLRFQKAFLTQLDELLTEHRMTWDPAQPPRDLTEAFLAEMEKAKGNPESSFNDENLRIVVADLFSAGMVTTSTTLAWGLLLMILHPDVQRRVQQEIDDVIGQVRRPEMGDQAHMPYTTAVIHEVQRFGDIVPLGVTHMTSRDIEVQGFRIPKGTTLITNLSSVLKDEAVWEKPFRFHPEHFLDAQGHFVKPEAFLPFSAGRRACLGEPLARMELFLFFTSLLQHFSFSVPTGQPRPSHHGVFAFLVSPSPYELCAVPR
Sequence of Cytochrome P450 2C9 (P11712 whole entry): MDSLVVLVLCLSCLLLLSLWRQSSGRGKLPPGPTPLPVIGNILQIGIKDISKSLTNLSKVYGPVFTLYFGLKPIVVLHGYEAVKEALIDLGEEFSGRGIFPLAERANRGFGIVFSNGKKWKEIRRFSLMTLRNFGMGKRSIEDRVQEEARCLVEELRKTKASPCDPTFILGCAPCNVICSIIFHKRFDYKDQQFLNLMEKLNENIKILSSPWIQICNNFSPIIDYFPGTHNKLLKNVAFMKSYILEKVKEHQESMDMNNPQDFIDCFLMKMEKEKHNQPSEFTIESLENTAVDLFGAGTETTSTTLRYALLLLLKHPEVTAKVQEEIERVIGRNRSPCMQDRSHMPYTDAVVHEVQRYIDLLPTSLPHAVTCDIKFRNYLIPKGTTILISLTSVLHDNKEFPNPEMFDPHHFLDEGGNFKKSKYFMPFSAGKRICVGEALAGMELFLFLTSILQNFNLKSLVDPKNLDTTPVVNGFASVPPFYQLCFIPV

## Cc1cc(C#N)cc(C)c1Oc1nc(NC2CCN(Cc3ccc(C(N)=O)cc3)CC2)nc2c1COC2
[1]
  half-life: 666 min
[2]
  Drug recovery: 86.3%
[3]
  Tmax: 1.98 min
[4]
  pIC50: 4.33
[5]
  pIC50: < 4.30
[6]
  fraction unbound at 5 h, 2 µM: 0.07
[7]
  Ratio EC50: 1.5
[8]
  Ratio EC50: 0.6
[9]
  solubility: 6.59 µg/mL (≈ 13.2 µM)
[10]
  Ratio EC50: 2.8
[11]
  AUC(0-inf): 1660 ng·h/mL
[12]
  pEC50: 8.08
[13]
  pEC50: 8.36
[14]
  AUC(0-t): 500 ng·h/mL
[15]
  solubility: 32.5 µg/mL (≈ 65.2 µM)
[16]
  pEC50: 9.05
[17]
  pEC50: 4.90
[18]
  clearance: 61.5 mL/min/kg
[19]
  fraction unbound at 5 h, 2 µM: 0.082
